Results as given in ChEMBL document CHEMBL4699666, “Cyclic Peptidyl Inhibitors against CAL/CFTR Interaction for Treatment of Cystic Fibrosis” (J Med Chem, 2020).
Non-standard residues stand in square brackets, D forms with d. Residues, ends and D or L forms follow the SMILES beside them. *: point of attachment. 2Nal = N[C@@H](Cc1ccc2ccccc2c1)C(=O)O; Bta = N[C@@H](Cc1csc2ccccc12)C(=O)O; Pen = CC(C)(S)[C@H](N)C(=O)O; Tle = CC(C)(C)[C@H](N)C(=O)O; Nicotinoyl = O=C(c1cccnc1)*

Key:
[1] = molecular target: T1, Golgi-associated PDZ and coiled-coil motif-containing protein (Homo sapiens, UniProt Q9HD26); assay: Binding affinity to C-terminal His6 tagged CAL PDZ domain (unknown origin) expressed in Escherichia coli BL21 incubated for 1 hr using FAM-ANSRWPTSII-OH probe by fluorescence polarization based competition assay
[2] = molecular target: T1, Golgi-associated PDZ and coiled-coil motif-containing protein; assay: Binding affinity to C-terminal His6 tagged CAL PDZ domain (unknown origin) expressed in Escherichia coli BL21 incubated for 1 hr using FAM-22 probe by fluorescence polarization based competition assay
[3] = Drug uptake in human HeLa cells at 5 uM incubated for 2 hrs by flow cytometry relative to CPP9; format: ADME, cell-based
Procedure, shortened: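 Naphthofluorescein-labelled cyclic peptides (5 μM final, 0.5% DMSO, in DMEM with 10% FBS) were applied to HeLa cells, seeded the day before at 15 × 10^4 per well, for 2 h at 37 °C. Cells were washed with cold DPBS, trypsinized and analysed by flow cytometry. Mean fluorescence was expressed as % of CPP9; n = 3.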

[4] = molecular target: T2, Na(+)/H(+) exchange regulatory cofactor NHE-RF2 (Homo sapiens, UniProt Q15599); assay: Binding affinity to NHERF2 PDZ2 domain (unknown origin) expressed in Escherichia coli BL21 incubated for 1 hr by fluorescence polarization based competition assay
[5] = molecular target: T3, Na(+)/H(+) exchange regulatory cofactor NHE-RF1 (Homo sapiens, UniProt O14745); assay: Binding affinity to NHERF1 PDZ1 domain (unknown origin) expressed in Escherichia coli BL21 incubated for 1 hr by fluorescence polarization based competition assay
T3 sequence (O14745 whole entry): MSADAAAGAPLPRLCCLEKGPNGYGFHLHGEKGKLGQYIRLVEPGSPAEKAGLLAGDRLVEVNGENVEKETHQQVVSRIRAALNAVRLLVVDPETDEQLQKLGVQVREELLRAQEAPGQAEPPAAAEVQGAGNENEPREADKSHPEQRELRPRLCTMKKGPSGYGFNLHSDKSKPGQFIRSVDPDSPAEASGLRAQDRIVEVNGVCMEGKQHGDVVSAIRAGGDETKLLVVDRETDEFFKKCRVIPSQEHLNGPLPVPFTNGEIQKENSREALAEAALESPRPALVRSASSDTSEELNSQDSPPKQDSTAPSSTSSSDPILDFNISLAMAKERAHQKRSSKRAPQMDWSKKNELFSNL
Procedure, shortened: (§1)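 CAL, NHERF1 and NHERF2 PDZ domains carried a C-terminal His6 tag, were expressed in E. coli BL21 (0.1 mM IPTG, 16 h at 18 °C) and purified on Ni-NTA. For direct binding, 50 nM fluorescein-labelled peptide was titrated with PDZ protein (0–2.5 μM CAL; 0–25 μM NHERF1/2) in PBS pH 7.4 with 0.01% Triton X-100 and 2 mM TCEP for 1 h at room temperature. Fluorescence polarization gave KD; n = 3.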

[6] = molecular target: T1, Golgi-associated PDZ and coiled-coil motif-containing protein; assay: Binding affinity to C-terminal His6 tagged CAL PDZ domain (unknown origin) expressed in Escherichia coli BL21 incubated for 1 hr by fluorescence polarization assay
[7] = molecular target: T2, Na(+)/H(+) exchange regulatory cofactor NHE-RF2; assay: Binding affinity to NHERF2 PDZ1 domain (unknown origin) expressed in Escherichia coli BL21 incubated for 1 hr by fluorescence polarization based competition assay; procedure, shortened: as §1

T2 sequence (Q15599 whole entry, the tested form may be a part): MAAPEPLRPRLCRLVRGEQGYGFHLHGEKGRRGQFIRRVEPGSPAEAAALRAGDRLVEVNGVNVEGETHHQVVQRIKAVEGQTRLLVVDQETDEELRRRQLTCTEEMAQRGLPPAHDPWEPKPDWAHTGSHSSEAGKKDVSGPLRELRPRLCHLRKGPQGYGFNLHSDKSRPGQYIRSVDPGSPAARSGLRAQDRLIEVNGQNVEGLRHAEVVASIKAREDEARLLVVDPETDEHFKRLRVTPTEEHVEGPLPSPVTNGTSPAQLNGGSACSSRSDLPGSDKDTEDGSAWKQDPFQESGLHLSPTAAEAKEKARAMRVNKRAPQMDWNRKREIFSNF

Row | SMILES | IC50 [1] [nM] | Kd [4] [nM] | Kd [5] [nM] | Kd [6] [nM] | Kd [7] [nM] | other results
1 | CC(=O)N[C@@H](CCCNC(=N)N)C(=O)N[C@@H](CCCNC(=N)N)C(=O)N[C@@H](Cc1ccccc1)C(=O)N[C@@H](Cc1c[nH]c2ccccc12)C(=O)N[C@@H](CCC(N)=O)C(=O)N[C@@H](CS)C(=O)N[C@H](C(=O)N[C@@H](CCCCNC(=O)c1cccnc1)C(=O)N[C@H](C(=O)O)C(C)(C)C)[C@@H](C)O (Ac-RRFWQCTK(Nicotinoyl)[Tle]-OH) | 2200 |  |  |  |  | 
2 | CC(=O)N[C@@H](CS)C(=O)N[C@H](CCCNC(=N)N)C(=O)N[C@@H](CCCNC(=N)N)C(=O)N[C@@H](CCCNC(=N)N)C(=O)N[C@@H](Cc1ccc2ccccc2c1)C(=O)N[C@@H](Cc1csc2ccccc12)C(=O)N[C@H](C(=O)N[C@H](C(=O)N[C@H](C(=O)N[C@@H](CCCNC(=N)N)C(=O)N[C@H](C(=O)O)C(C)(C)C)[C@@H](C)O)C(C)(C)C)C(C)(C)S (Ac-C[dR]RR[2Nal][Bta][Pen][Tle]TR[Tle]-OH) |  |  |  |  |  | IC50 [2]: 240 nM; Drug uptake [3]: 518%
3 | C[C@@H](O)[C@H](NC(=O)[C@@H](NC(=O)[C@@H]1CCCCN1C(=O)[C@H](Cc1csc2ccccc12)NC(=O)[C@H](Cc1ccc2ccccc2c1)NC(=O)[C@H](CCCNC(=N)N)NC(=O)[C@H](CCCNC(=N)N)NC(=O)[C@@H](CCCNC(=N)N)NC(=O)[C@H](CS)NC(=O)COCCOCCNC(=S)Nc1ccc2c(c1)C(=O)OC21c2ccc(O)cc2Oc2cc(O)ccc21)C(C)(C)S)C(=O)N[C@@H](CCCNC(=N)N)C(=O)N[C@H](C(=O)O)C(C)(C)C |  | 7480 | 780 | 6 | 1370 | 
4 | CC(=O)N[C@@H](CCCNC(=N)N)C(=O)N[C@@H](CCCNC(=N)N)C(=O)N[C@@H](Cc1ccccc1)C(=O)N[C@@H](Cc1c[nH]c2ccccc12)C(=O)N[C@H](CS)C(=O)N[C@@H](CS)C(=O)N[C@H](C(=O)N[C@@H](CCCNC(=N)N)C(=O)N[C@H](C(=O)O)C(C)(C)C)[C@@H](C)O (Ac-RRFW[dC]CTR[Tle]-OH) | 10000 |  |  |  |  | 
5 | C[C@@H](O)[C@H](NC(=O)[C@@H](NC(=O)[C@H](CCC(N)=O)NC(=O)[C@H](Cc1c[nH]c2ccccc12)NC(=O)[C@H](Cc1ccc2ccccc2c1)NC(=O)[C@H](CCCNC(=N)N)NC(=O)[C@H](CCCNC(=N)N)NC(=O)[C@@H](CCCNC(=N)N)NC(=O)[C@H](CS)NC(=O)CCNC(=S)Nc1ccc(-c2c3ccc(=O)cc-3oc3cc(O)ccc23)c(C(=O)O)c1)C(C)(C)S)C(=O)N[C@@H](CCCNC(=N)N)C(=O)N[C@H](C(=O)O)C(C)(C)C |  | 4070 | 1640 | 113 | 1870 | 

The next lines start with results.

Row | IC50 [1] [nM] | Kd [4] [nM] | Kd [5] [nM] | Kd [6] [nM] | Kd [7] [nM] | SMILES | other results
6 | 2400 |  |  |  |  | CC(=O)N[C@@H](CCCNC(=N)N)C(=O)N[C@@H](CCCNC(=N)N)C(=O)N[C@@H](Cc1ccccc1)C(=O)N[C@@H](Cc1c[nH]c2ccccc12)C(=O)N[C@@H](CCC(N)=O)C(=O)N[C@@H](CS)C(=O)N[C@H](C(=O)N[C@@H](CCCCNC(=N)N)C(=O)N[C@H](C(=O)O)C(C)(C)C)[C@@H](C)O | 
7 |  | 7660 | 3970 | 87 | 6040 | C[C@@H](O)[C@H](NC(=O)[C@@H](NC(=O)[C@@H]1CCCN1C(=O)[C@H](Cc1csc2ccccc12)NC(=O)[C@H](Cc1ccc2ccccc2c1)NC(=O)[C@H](CCCNC(=N)N)NC(=O)[C@H](CCCNC(=N)N)NC(=O)[C@@H](CCCNC(=N)N)NC(=O)[C@H](CS)NC(=O)COCCOCCNC(=S)Nc1ccc2c(c1)C(=O)OC21c2ccc(O)cc2Oc2cc(O)ccc21)C(C)(C)S)C(=O)N[C@@H](CCCNC(=N)N)C(=O)N[C@H](C(=O)O)C(C)(C)C | 
